Measured values as given in ChEMBL document CHEMBL3351619 (J Med Chem, 2014).
Active and inactive are the calls of the source. The rule behind the calls is not given here.

Experiments:
[1] = target: T1, 5-hydroxytryptamine receptor 7 (Homo sapiens, UniProt P34969); test: Displacement of [3H]LSD from human 5-HT7 expressed in HEK-293 cells after 120 mins by scintillation spectrometry; assay type: cell-based, HEK293
Summary of the method: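 Competition binding on membranes of CHO-K1 or HEK-293 cells transfected with human 5-HT7 receptor, radioligand [3H]LSD; 5-CT as reference. Two to four experiments, each in triplicate; Ki reported as mean.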

[2] = target: T2, 5-hydroxytryptamine receptor 1A (Homo sapiens, UniProt P08908); test: Displacement of [3H]-8-OH-DPAT from human 5-HT1A expressed in CHO-K1 cells after 120 mins by scintillation spectrometry; assay type: cell-based
T2 sequence (P08908 whole entry): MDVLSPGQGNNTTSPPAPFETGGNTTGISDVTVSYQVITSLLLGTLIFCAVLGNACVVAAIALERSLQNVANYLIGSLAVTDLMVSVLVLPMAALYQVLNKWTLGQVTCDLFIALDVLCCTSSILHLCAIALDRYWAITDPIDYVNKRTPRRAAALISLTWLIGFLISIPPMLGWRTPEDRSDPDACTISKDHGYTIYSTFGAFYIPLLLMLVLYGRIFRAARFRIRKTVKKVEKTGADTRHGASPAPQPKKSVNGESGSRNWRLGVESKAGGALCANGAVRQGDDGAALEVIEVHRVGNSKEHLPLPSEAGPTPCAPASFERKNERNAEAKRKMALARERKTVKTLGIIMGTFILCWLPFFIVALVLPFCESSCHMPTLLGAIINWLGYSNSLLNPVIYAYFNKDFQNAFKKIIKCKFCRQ
Summary of the method: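 Competitive radioligand binding on membranes from transfected cells expressing human 5-HT1A receptor, with [3H]-8-OH-DPAT as the radioligand. Affinity is given as Ki, the mean of two to four experiments, each run in triplicate.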

[3] = target: T1, 5-hydroxytryptamine receptor 7; test: Antagonist activity at human 5-HT7 expressed in HEK-293 cells assessed as inhibition in serotonin-induced increase in cAMP level after 45 mins by HTRF assay; assay type: functional, cell-based, HEK293
Summary of the method: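 From the concentration–response curve, maximal inhibition (Imax) and IC50 were read, and the dissociation constant KB was calculated.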

[4] = target: T1, 5-hydroxytryptamine receptor 7; test: Agonist activity at human 5-HT7 expressed in HEK-293 cells assessed as increase in cAMP level after 45 mins by HTRF assay; assay type: functional, cell-based, HEK293
[5] = target: Melatonin receptor (Homo sapiens) (UniProt P48039+P49286); test: Displacement of [125I]-2-iodomelatonin from MT1 (unknown origin) at 1 uM after 60 mins; assay type: protein assay
Summary of the method: (§1)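 Single test concentration of 1 μM; percent displacement of the respective radioligand binding at each target.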

[6] = system: Mus musculus; test: Effect on core body temperature in C57BL/6J mouse at 0.3 to 1 mg/kg, ip administered as single dose; assay type: functional, organism-based
Summary of the method: (§2)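 C57BL/6J mice (male and female, 8−12 weeks), single ip doses in 0.9% saline vehicle, start 9:00 h. Rectal probe core temperature taken at baseline just before injection, at 15 and 30 min, then every 30 min to 2 h. For antagonism, test drug given 30 min before 8-OH-DPAT (0.3 mg/kg ip).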

[7] = target: T3, Corticotropin-releasing factor receptor 1 (Homo sapiens) (UniProt P34998); test: Displacement of [125I]sauvagine from CRF1 (unknown origin) at 1 uM after 120 mins; summary of the method: as §1
T3 sequence (whole entry): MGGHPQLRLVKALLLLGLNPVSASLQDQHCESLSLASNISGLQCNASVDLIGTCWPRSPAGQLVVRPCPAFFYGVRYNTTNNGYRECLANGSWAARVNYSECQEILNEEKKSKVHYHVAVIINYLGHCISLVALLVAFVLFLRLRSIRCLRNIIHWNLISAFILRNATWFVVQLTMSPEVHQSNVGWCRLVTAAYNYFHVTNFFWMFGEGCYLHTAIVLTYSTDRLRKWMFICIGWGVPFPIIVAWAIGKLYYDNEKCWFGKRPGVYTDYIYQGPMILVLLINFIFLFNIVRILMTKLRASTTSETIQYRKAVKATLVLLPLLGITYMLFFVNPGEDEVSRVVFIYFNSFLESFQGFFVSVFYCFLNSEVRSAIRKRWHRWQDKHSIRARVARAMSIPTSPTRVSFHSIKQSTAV

[8] = system: Mus musculus; test: Antidepressant activity in C57BL/6J mouse assessed as decrease in the immobility at 1 mg/kg, ip administered as single dose measured for last 4 mins of test by tail suspension method relative to vehicle-treated control; assay type: functional, organism-based; parameters: dose 1 mg/kg
[9] = target: 5-hydroxytryptamine receptor 2A (Homo sapiens) (UniProt P28223); test: Displacement of [3H]ketanserin from 5-HT2A (unknown origin) at 1 uM after 60 mins; summary of the method: as §1
Chain of 5-hydroxytryptamine receptor 2A (Homo sapiens) (P28223 whole entry): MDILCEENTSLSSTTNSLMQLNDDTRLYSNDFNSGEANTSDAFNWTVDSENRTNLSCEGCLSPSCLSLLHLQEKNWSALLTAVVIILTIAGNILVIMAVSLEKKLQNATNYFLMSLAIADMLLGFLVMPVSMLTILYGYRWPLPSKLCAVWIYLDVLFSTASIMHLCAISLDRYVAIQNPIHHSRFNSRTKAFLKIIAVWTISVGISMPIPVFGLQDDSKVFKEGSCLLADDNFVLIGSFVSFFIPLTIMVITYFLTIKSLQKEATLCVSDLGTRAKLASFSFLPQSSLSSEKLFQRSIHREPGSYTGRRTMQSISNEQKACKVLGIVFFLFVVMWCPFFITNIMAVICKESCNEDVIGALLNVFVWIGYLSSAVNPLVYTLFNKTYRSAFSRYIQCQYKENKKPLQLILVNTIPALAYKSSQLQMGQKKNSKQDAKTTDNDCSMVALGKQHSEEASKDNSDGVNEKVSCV

[10] = target: Sodium-dependent serotonin transporter (Homo sapiens) (UniProt P31645); test: Displacement of [3H]imipramine from 5-HT transporter (unknown origin) at 1 uM after 60 mins; summary of the method: as §1
Chain of Sodium-dependent serotonin transporter (Homo sapiens) (P31645 whole entry, looked up): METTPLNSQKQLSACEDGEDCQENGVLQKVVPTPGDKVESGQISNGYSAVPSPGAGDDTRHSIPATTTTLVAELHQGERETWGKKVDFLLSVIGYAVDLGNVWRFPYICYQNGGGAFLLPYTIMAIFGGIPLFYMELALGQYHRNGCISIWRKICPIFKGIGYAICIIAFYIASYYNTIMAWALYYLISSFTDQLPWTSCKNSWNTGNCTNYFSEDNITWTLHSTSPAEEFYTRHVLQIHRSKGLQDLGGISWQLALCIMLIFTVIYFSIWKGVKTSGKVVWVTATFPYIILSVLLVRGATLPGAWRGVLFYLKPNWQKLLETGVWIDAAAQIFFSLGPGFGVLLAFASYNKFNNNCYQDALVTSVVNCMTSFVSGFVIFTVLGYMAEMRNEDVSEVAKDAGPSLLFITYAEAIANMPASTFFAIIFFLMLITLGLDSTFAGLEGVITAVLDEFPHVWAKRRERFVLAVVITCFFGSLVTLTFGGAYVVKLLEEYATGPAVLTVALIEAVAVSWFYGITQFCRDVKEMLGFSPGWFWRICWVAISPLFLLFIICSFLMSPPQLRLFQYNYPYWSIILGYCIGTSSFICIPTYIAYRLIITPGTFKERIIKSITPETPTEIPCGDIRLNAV

[11] = system: Mus musculus; test: Antidepressant activity in C57BL/6J mouse assessed as decrease in the immobility at 10 mg/kg, ip administered as single dose measured for last 4 mins of test by tail suspension method relative to vehicle-treated control; assay type: functional, organism-based; parameters: dose 10 mg/kg
[12] = system: Mus musculus; test: Inhibition of 8-OH-DPAT-induced hypothermia in C57BL/6J mouse assessed as reduction in core body temperature at 1 mg/kg, ip administered 30 mins prior challenge as single dose; assay type: functional, organism-based; parameters: dose 1 mg/kg; summary of the method: as §2
[13] = system: Mus musculus; test: Antidepressant activity in C57BL/6J mouse assessed as decrease in the immobility at 1 mg/kg, ip administered as single dose measured for last 4 mins of test by forced swim test relative to vehicle-treated control; assay type: functional, organism-based; parameters: dose 1 mg/kg
Summary of the method: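 Male and female C57BL/6J mice, 8−12 weeks, group housed; single ip injection, 0.9% saline vehicle; start 9:00 h. Mouse placed 6 min in clear cylinder (16 cm diameter, 25 cm high) holding 10 cm of 25 °C water, replaced between animals; trained observer scored immobility (no movement beyond keeping head above surface) over last 4 min. N = 7−9/group; Student's two-tailed unpaired t test.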

T1 sequence (P34969 whole entry): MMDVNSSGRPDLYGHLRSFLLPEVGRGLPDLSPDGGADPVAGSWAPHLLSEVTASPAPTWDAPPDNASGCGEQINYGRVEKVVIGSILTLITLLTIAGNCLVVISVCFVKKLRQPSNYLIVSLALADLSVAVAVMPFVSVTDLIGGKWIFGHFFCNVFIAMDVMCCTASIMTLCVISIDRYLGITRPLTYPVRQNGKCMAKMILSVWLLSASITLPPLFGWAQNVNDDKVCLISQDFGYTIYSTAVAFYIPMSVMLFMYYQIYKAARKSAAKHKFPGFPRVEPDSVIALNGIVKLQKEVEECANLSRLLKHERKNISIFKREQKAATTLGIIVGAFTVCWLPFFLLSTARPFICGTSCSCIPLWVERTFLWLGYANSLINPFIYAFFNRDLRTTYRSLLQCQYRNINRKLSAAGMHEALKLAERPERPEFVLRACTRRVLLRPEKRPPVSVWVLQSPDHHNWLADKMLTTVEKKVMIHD

Row | SMILES | Ki [1] [nM] | Ki [2] [nM] | IC50 [3] [nM] | also measured
1 | O=C1Cc2ccccc2N1CCCCCCCN1CCc2ccccc2C1 | 36 | > 1000 |  | 
2 | O=C1Cc2ccccc2N1CCCCCCN1CCc2ccccc2C1 | 24 | 576 |  | 
3 | O=C1Cc2ccccc2N1CCCCCCCN1CC[C@H]2CCCC[C@@H]2C1 (racemic) | 62 | > 1000 |  | 
4 | O=C1Cc2ccccc2N1CCCCN1CC[C@H]2CCCC[C@@H]2C1 (racemic) | 29 | 470 |  | 
5 | O=C1Cc2ccccc2N1CCCCCN1CCc2ccccc2C1 | 28 | 523 |  | 
6 | O=C1Cc2ccccc2N1CC/C=C/CCN1CC[C@H]2CCCC[C@@H]2C1 (racemic) | 2.7 | > 1000 | 2300 | EC50 [4]: 60 nM
7 | O=C1Cc2ccccc2N1CCCCCN1CC[C@H]2CCCC[C@@H]2C1 (racemic) | 41 | 491 |  | 
8 | O=C1Cc2ccccc2N1CC/C=C/CCN1CCc2ccccc2C1 | 0.7 | > 1000 | 2200 | inhibition [5]: -4%; Activity [6]: inactive; inhibition [7]: -10%; Activity [8]: Active; EC50 [4]: 230 nM; inhibition [9]: 15%; inhibition [10]: 14%; Activity [11]: inactive; inhibition [12]: Active; Activity [13]: Active
9 | CN1C[C@@H](NS(=O)(=O)N(C)C)C[C@@H]2c3cccc4c3c(cn4C)C[C@H]21 [MESULERGINE] |  |  | 290 | 
